Assay results: ChEMBL document CHEMBL1130381, “Synthesis and evaluation of trimetoquinol derivatives: novel thromboxane A2/prostaglandin H2 antagonists with diminished beta-adrenergic agonist activity” (J Med Chem, 1997)

Columns and labels:
[1] = molecular target: T1, Thromboxane A2 receptor (Homo sapiens, UniProt P21731); experiment: Inhibitory concentration against radioligand [3H]SQ-29,548 (5 nM) binding to TP receptors in human platelets
T1 sequence (P21731 whole entry): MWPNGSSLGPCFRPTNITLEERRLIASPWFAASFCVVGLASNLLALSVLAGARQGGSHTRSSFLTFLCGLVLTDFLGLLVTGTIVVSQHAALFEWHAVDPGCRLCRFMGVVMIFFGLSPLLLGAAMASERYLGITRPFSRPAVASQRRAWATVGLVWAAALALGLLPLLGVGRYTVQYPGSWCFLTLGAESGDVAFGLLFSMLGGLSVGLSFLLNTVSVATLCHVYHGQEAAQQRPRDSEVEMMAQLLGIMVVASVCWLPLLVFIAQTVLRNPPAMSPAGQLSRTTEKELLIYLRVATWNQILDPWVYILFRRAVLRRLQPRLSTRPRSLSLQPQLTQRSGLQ

[2] = organism: Homo sapiens; experiment: Inhibitory activity against U-46,619-induced (1 uM) human platelet activation (aggregation); format: functional
How it was run: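 Human platelet-rich plasma from volunteers free of medication for at least 10 days, with aspirin (1 mM) to block endogenous prostaglandins. Drug and aspirin preincubated 1 min, then U46619 (0.3–1 μM, minimum concentration giving maximal aggregation) added. Turbidometric aggregation monitored for 4 min. IC50 read graphically from percent response versus log concentration plots, reported as pIC50.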

[3] = organism: Homo sapiens; experiment: Inhibitory activity against U-46,619-induced (1 uM) human platelet activation (Serotonin secretion); format: functional
How it was run: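 Aspirin (1 mM) plus drug for 1 min, then U46619 (0.3–1 μM). Supernatant counted by liquid scintillation. Percent secretion = (sample − unstimulated background cpm)/(total − background cpm) × 100. IC50 taken graphically from log concentration–response plots, given as pIC50.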

[4] = organism: Homo sapiens; experiment: Potency ratio of human platelet aggregation; format: functional
[5] = molecular target: Beta-1 adrenergic receptor (Cavia porcellus) (UniProt B0FL73); details: Cardiac atrium
Sequence of Beta-1 adrenergic receptor (Cavia porcellus) (B0FL73 1-467): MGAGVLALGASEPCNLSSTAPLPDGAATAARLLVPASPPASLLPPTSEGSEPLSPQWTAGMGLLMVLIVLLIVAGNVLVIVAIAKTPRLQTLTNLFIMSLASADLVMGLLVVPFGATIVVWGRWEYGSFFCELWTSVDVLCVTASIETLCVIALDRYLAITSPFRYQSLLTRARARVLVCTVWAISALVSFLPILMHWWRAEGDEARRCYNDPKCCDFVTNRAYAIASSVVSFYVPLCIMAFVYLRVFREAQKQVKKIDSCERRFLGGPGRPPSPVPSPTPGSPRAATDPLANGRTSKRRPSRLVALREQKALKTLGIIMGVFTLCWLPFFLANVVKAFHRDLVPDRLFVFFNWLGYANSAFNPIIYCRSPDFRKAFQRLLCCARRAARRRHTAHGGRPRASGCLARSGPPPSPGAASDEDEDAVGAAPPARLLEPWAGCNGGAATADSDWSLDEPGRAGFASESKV

[6] = molecular target: Beta-2 adrenergic receptor (Cavia porcellus) (UniProt Q8K4Z4)
Sequence of Beta-2 adrenergic receptor (Cavia porcellus) (Q8K4Z4 whole entry, looked up): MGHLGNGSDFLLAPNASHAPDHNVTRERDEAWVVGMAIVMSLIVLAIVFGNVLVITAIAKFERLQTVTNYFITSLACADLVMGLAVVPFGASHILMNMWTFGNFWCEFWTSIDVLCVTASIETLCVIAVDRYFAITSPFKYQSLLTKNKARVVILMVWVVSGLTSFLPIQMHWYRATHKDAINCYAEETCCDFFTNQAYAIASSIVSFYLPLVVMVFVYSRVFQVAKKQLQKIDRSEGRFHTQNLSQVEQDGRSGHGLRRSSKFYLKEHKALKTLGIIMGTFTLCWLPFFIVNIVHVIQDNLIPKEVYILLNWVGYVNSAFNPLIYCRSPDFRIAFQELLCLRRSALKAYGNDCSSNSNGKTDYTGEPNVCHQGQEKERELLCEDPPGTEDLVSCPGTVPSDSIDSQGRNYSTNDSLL

Compound	IC50 [1]	Ki [1]	IC50 [2]	IC50 [3]	Potency ratio [4]	pD2 [5]	pD2 [6]
COc1cc(N=C2NCCc3cc(O)c(O)cc32)cc(OC)c1OC	275 µM	120 µM					
COc1cc(CC2c3cc(O)c(O)cc3CCN2CCc2ccccc2)cc(OC)c1OC (configuration not stated)	41.7 µM	16.2 µM	38 µM	34.7 µM	0.0302	4.62	4.64
O=[N+]([O-])c1ccc(CC2NCCc3cc(O)c(O)cc32)cc1 (configuration not stated)	25.1 µM	9.55 µM	44.7 µM	60.3 µM		7.26	7.49
COc1cc(CC2NCCc3cc(O)c(O)cc32)cc(I)c1OC (configuration not stated)					1.12		
COc1cc(C[C@@H]2NCCc3cc(O)c(O)cc32)cc(OC)c1OC [TRETOQUINOL]			1.15 µM	1.32 µM		7.36	7.26
COc1cc(NC2=NCCc3cc(O)c(O)cc32)cc(OC)c1OC			200 µM	204 µM	0.00575		3.95
O=[N+]([O-])c1cc(CC2NCCc3cc(O)c(O)cc32)ccc1O (configuration not stated)	0.871 µM	0.339 µM	1.26 µM	1.12 µM		5.91	6.55
Nc1ccc(CC2NCCc3cc(O)c(O)cc32)cc1 (configuration not stated)	89.1 µM	34.7 µM	129 µM	145 µM		6.21	6.75
COc1cc(CC2c3cc(O)c(O)cc3CCN2Cc2ccccc2)cc(OC)c1OC (configuration not stated)					0.0331		
